The nature of test [1]: OD615 S. cerevisiae growth inhibition, permissive medium, pilot counter-assay, permissive growth control for S. cerevisiae lifespan shortening project (AID 705;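 active means growth inhibition above 25% in both replicates, a cutoff set 3 SD above the mean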). The following applies: OD615, 24 h, at 10 µM, hits give high values. The procedure, abridged: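 System: Engineered DeaD yeast | Buffer or medium: SC raffinose/galactose permissive medium | Doses: 10 µM single dose, 0.25% DMSO | Times: 24 h exposure, 30 °C | Measured by: OD615 turbidity read | Read-out: Yeast growth inhibition indicated by reduced 24 h OD615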

Test [2] in a line: Restrictive medium S. cerevisiae growth inhibition, OD615, pilot screen of yeast lifespan reduction project, restrictive growth control (AID 706;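 active means growth inhibition above a set limit, 3 SD over mean compound inhibition, in both replicates, cut at about 43% in these data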;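 further: modified DeaD lifespan yeast strain shifted to restrictive glucose medium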). The following applies: OD615, 48 h, at 10 µM, hits give high values. Summed up:
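Assay system: engineered S. cerevisiae DeaD strain; Buffer or medium: CSMM-D glucose medium; Dosing: 10 µM compound, 0.25% DMSO; Times: cell pre-growth 4 h, compound exposure 48 h, 30 °C; Detection: absorbance (optical density) measured at 615 nm.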

Test [3] is described as follows: viability gain of MRP-1-high H69AR cells under doxorubicin, pilot screen, MRP-1 activator project, CellTiter-Glo, duplicate (AID 807;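 active means viability increase at or above a cutoff of the median across tested compounds plus 3 SD, cut at about 8.5% in these data, passing the limit was not always enough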;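 further: compound pretreatment 18-22 h then 72 h combined with doxorubicin; 0% = doxorubicin alone and 100% = vehicle without doxorubicin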). To be noted: H69AR viability with doxorubicin, CellTiter-Glo luminescence; at 10 µM; hits give high values. A general note: ATP-based viability assays read luminescence as a measure of living cells.
The nature of test [4]: growth suppression of beta-catenin knockout HCT116, pilot screen, human colon tumor cells (AID 823;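 active means cell viability at or below a set limit in both duplicate runs, the limit being the all-compound median minus 4 SD, cut at about 23% in these data, passing the limit was not always enough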;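 further: 0% = wells killed by 20 µM Hyamine and 100% = untreated DMSO cell wells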). The following applies: CellTiter-Glo, 60 h, at 10 µM, hits give low values.
The nature of test [5]: growth suppression of PTEN-deleted HCT116, pilot screen, cell-based, HCT116 clonal line, CellTiter-Glo (AID 824;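 active means viability at or below 27.92% in each of two runs, the all-compound median minus 4 SD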;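 further: 0% = 20 µM Hyamine control and 100% = vehicle cell control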). The following applies: 60 h, at 10 µM, hits give low values.
Test [6] is described as follows: inhibitors of the yeast RAM network, pilot screen, dse1pr::URA3 reporter, 5-FOA selection (AID 869;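 active means inhibition over a set limit, the all-compound mean plus 3 SD, in both replicate runs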;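 further: 0% = DMSO wells with no growth and 100% = 10 µM 1-NA-PP1 with full growth; RAM network block rescues cells from 5-FOA so hits raise OD615 growth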). To be noted: S. cerevisiae dse1pr::URA3 5-FOA growth, OD615, 2 d; at 10 µM; hits give high values; strain carries analog-sensitive mutant Cbk1 kinase.
The nature of test [7]: RAM signaling pathway blockade in yeast – S. cerevisiae, Pdr1DBD-CYC8 efflux-inhibited sensitized strain, primary screen (AID 1298).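 Further: 0% = DMSO untreated cells without growth and 100% = 10 µM 1-NA-PP1 full growth; higher means more yeast growth rescued from 5-FOA killing.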 To be noted: S. cerevisiae cbk1-as DSE1-URA3 strain, 5-FOA growth OD615, 2 d; at 50 µM; hits give high values.

Molecules are shown by their SMILES. A number with no mark means an inactive call. Inconclusive results are not listed. Activity calls are given as the source filed them.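 How the source made its calls, unless noted: active means RAM network inhibition above 8.4% in each of two replicates, 3 SD over the compound average; inconclusive means above 8.4% inhibition in only one replicate; inactive means 8.4% inhibition or less in each replicate.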

Data on 16 molecules can be found in PubChem BioAssay.

As a reminder, the viability is a read-out of living cells in per cent, often relative to untreated cells. Usually inhibition stands for the drop in the measured response relative to a control, in per cent.

Turning to `Cc1nc2ccc(S(=O)(=O)NC(C(=O)N3CCn4c3nc3ccccc34)C(C)C)cc2s1` (configuration not stated), the growth inhibition in test [1] was 0.9%; in test [2] it was 8.13%. In addition, the viability increase in test [3] was -1.67%. For the same molecule, the viability in test [4] was 102%; in test [5], 97.2%. In addition, the inhibition in test [6] was 1.02%. The RAM network inhibition in test [7] is 5.83%.

With `CN(C)c1ccc(CN2CCCCCC2)cc1`, the growth inhibition is -3.95% in test [1] and -24.5% in test [2]. For the same molecule, the viability increase in test [3] was -2%. The values for the viability in test [4] and in test [5] were 87% and 88.1%, respectively. In addition, the inhibition in test [6] was 0.44%. Besides, the RAM network inhibition in test [7] is 0.1%.

As to `COc1ccccc1-n1c(=O)[nH]c2c(C(N)=O)nc(C3CCCCC3)nc21`, the growth inhibition was -7.19% in test [1] and -5.21% in test [2]. For the same molecule, the viability increase in test [3] is -3.33%. In addition, the figures for the viability in test [4] and in test [5] were 94.7% and 77.5%, respectively. The inhibition in test [6] is 1.55%. Besides, in test [7], the RAM network inhibition is 2.69%.

As to `COc1ccccc1NC(=O)C1=C(C)Nc2nnnn2C1c1cccc(C)c1` (configuration not stated), the growth inhibition in test [1] is -13.2%; in test [2] it was -18.7%. The viability increase in test [3] was -5.73%. Moreover, the viability in test [4] was 82.3%; in test [5] it was 80.8%. In test [6], the inhibition was 3.79%. Besides, the RAM network inhibition in test [7] is 2.19%.

`O=C(NCc1ccccn1)C1CCC(=O)N1C1CCCC1` (configuration not stated): the growth inhibition in test [1] was -0.9%; in test [2] it was 3.94%. The viability increase in test [3] was -0.45%. The viability in test [4] was 98.2%; in test [5], 98%. Besides, the inhibition in test [6] is 1.67%. The RAM network inhibition in test [7] is 4.67%.

Take `COc1ccc(Cc2nnc(SCC(=O)NC(C)c3ccccc3)o2)cc1` (configuration not stated): the growth inhibition in test [1] was 2.93%; in test [2], -8.12%. Also, in test [3], the viability increase was -1.25%. Further, the viability in test [4] is 91.2%; in test [5], 86.8%. Further, the inhibition in test [6] was 0.57%. The RAM network inhibition in test [7] is 4.19%.

With `CCOC(=O)C1CCCN(C(=O)Cn2nc(CC)n3c(cc4sccc43)c2=O)C1` (configuration not stated), the growth inhibition in test [1] was -3.41%; in test [2], -9.06%. In test [3], the viability increase is -0.92%. In addition, the viability in test [4] and in test [5] was 105% each time. Also, the inhibition in test [6] is 1.33%. For the same molecule, the RAM network inhibition in test [7] is 8.75%.

Take `Cc1cc(C)c2c(=O)n(CC(=O)N3CCC(N4CCCCC4)CC3)sc2n1`: the growth inhibition in test [1] is 4.7%; in test [2], 9.28%. For the same molecule, the viability increase in test [3] was -7.14%. Moreover, the viability in test [4] was 2.7% (active); in test [5], 16.2% (active). For the same molecule, the inhibition in test [6] was 2.08%. Besides, the RAM network inhibition in test [7] is 0.2%.

Take `O=C(Cn1cc2c(n1)CCCC2)NCCCN1CCN(C2CCCCC2)CC1`: the growth inhibition in test [1] is -3.58%; in test [2], 9.3%. Also, the viability increase in test [3] was -0.74%. Also, the viability is 101% in test [4] and 93.1% in test [5]. Moreover, the inhibition in test [6] is 1.92%. The RAM network inhibition in test [7] was 0.77%.

Regarding `O=C1NCCCC1C(=O)NCCNC(=O)C(F)(F)F` (configuration not stated), the growth inhibition is -4.04% in test [1] and -0.705% in test [2]. Besides, the viability increase in test [3] is -1.47%. Further, the viability in test [4] is 101%; in test [5] it was 94.7%. The inhibition in test [6] was 0.3%. In addition, in test [7], the RAM network inhibition is 4.25%.

With `COc1ccccc1N1CCN(C(=O)CCCn2c(=O)[nH]c3ccsc3c2=O)CC1`, the figures for the growth inhibition in test [1] and in test [2] were 3.76% and 7.54%, respectively. For the same molecule, the viability increase in test [3] is -2.24%. For the same molecule, the viability was 98.6% in test [4] and 97.2% in test [5]. The inhibition in test [6] was 0.74%. Moreover, the RAM network inhibition in test [7] is -0.42%.

In the case of `Nc1nc(SCC(=O)OCc2ccccc2)[nH]c(=O)c1NC(=O)c1ccco1`, the results for the growth inhibition in test [1] and in test [2] were -8.4% and -11.7%, respectively. In addition, in test [3], the viability increase was -1.48%. Besides, the viability in test [4] is 101%; in test [5], 98.7%. The inhibition in test [6] is 1.36%. Moreover, in test [7], the RAM network inhibition is -0.54%.

`COc1ccccc1NC(=O)c1ccc(S(=O)(=O)N2CCCC2)cc1`: the growth inhibition in test [1] was -5.88%; in test [2] it was -5.9%. Moreover, the viability increase in test [3] was 0.68%. Also, the viability in test [4] was 114%; in test [5] it was 94.9%. For the same molecule, in test [6], the inhibition is 2.33%. Also, the RAM network inhibition in test [7] is 2.32%.

As to `COC(=O)C(C)Sc1nnc(Cc2cc(=O)[nH]c(=O)[nH]2)n1-c1cc(C)ccc1C` (configuration not stated), the growth inhibition in test [1] is -5.62%; in test [2] it was 0.885%. Besides, the viability increase in test [3] was -1.25%. The results for the viability in test [4] and in test [5] were 96% and 90.3%, respectively. For the same molecule, the inhibition in test [6] is 1.77%. Further, the RAM network inhibition in test [7] was 0.62%.

For the molecule `COCCn1c(SCC(=O)N2CCN(c3ccccc3)CC2)nc2c(c1=O)SC(C)C2` (configuration not stated), the growth inhibition in test [1] and in test [2] was 10.7% each time. Besides, the viability increase in test [3] was -3.54%. Also, the figures for the viability in test [4] and in test [5] were 103% and 92.9%, respectively. In addition, in test [6], the inhibition is 1.65%. Besides, the RAM network inhibition in test [7] was 2.75%.

Take `CCc1nnc(NC(=O)C(C)Sc2ccccc2)s1` (configuration not stated): the growth inhibition is 6.98% in test [1] and 18.9% in test [2]. Also, the viability increase in test [3] was 1.53%. The results for the viability in test [4] and in test [5] were 99.3% and 98.1%, respectively. The inhibition in test [6] is 1.98%. The RAM network inhibition in test [7] was -0.83%.
